The text below walks through data of PubChem BioAssay.

Each structure is given as a SMILES string. Active and inactive are the calls of the source.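 How the source made its calls, unless noted: active means fluorescence slope after compound addition differing from the mean of all tested samples at 99.7% confidence, mostly higher but some lower; inactive means the rest.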

The nature of assay [1]: inhibitors of TNFa-induced NFkB p65 translocation, primary screen, imaging, HUVEC, MLSMR starter and 10KST1 sets (AID 438;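 active means inhibition above 20% together with a positive visual image hit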;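 further: compound added about 3h40 before a 20 min TNFalpha stimulation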;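 on inhibition: signal is the nuclear over cytoplasmic p65 intensity ratio per well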). To be noted: HUVEC TNFa-induced p65 nuclear translocation; cell count: measured here: nuclei count (cytotoxicity indicator), at 2.08 µM; inhibition: at 2 µM, stronger effect = higher value, 0% TNFa-plus-vehicle, 100% no-TNFa wells.
The nature of assay [2]: inhibitors of E-selectin induction by TNFa, primary screen, imaging, HUVEC, immunofluorescence, MLSMR starter and 10KST1 sets (AID 487;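 active means visually confirmed hit in the image check and inhibition above 20%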;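 on inhibition: signal is fraction of cell area covered by stained E-selectin grains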;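 on nuclei count: 100% = median nuclei count of all wells on the same plate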). To be noted: HUVEC TNFalpha-induced E-selectin immunofluorescence imaging, at 2 µM; inhibition: stronger effect = higher value; nuclei count: measured here: cell number, toxicity.
Assay [3] is described as follows: DUSP6 inhibitors restoring Erk phosphorylation by chemical complementation, primary imaging in DUSP6-transfected HeLa (AID 609;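 active means compounds giving at least 50% inhibition in the cell-based MKP-3 phosphatase rescue imaging test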;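 on inhibition: phospho-Erk level distribution per well compared with pooled transfected vehicle control wells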). To be noted: HeLa MKP-3 transfected, phospho-Erk imaging KS statistic, at 10 µM, cells stimulated with TPA for 15 min.
In assay [4] the target is Dual specificity protein phosphatase 6 (Homo sapiens) (UniProt Q16828). The assay is described as above. Particulars: HeLa MKP-3 transfected, phospho-Erk imaging KS statistic; at 10 µM; stronger effect = higher value; cells stimulated with TPA for 15 min.
For assay [5], the target named is Voltage-gated potassium channel subunit beta-2 (Rattus norvegicus) (UniProt P62483). Description: KvBeta enzyme negative modulators, primary screen, biochemical, NADPH fluorescence (AID 622;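 active means fluorescence slope higher than the sample average by over 3 SD, cut at about -0.22 in these data, passing the limit was not always enough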;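 further: slope of raw intensity against log time taken from 70 to 1610 s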). To be noted: recombinant KvBeta, 4-cyanobenzaldehyde reduction, at 10 µM, stronger effect = higher value.
Assay [6] has the same target. Nature of the assay: KvBeta positive modulators, primary screen, biochemical, NADPH fluorescence (AID 623;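 active means NADPH fluorescence slope more negative than the mean of all samples by about 3 SD, 99.7% confidence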;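 further: fluorescence intensity change per second fitted from 20 to 320 s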). To be noted: Recombinant KvBeta, NADPH fluorescence decrease slope, 10 min; at 10 µM; stronger effect = lower value.
Assay [7] addresses Muscarinic acetylcholine receptor M4 (Homo sapiens) (UniProt P08173). Description: compounds altering M4/GIRK thallium flux, either direction, primary screen, M4 allosteric agonist project, cell-based, HEK293 M4/GIRK, BTC-AM (AID 625).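 Further: thallium influx through GIRK channels coupled to M4 in HEK293 cells with BTC-AM dye.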 To be noted: at 10 µM, actives lie on both sides. The essentials:
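Material: HEK293 cells with M4 receptor and GIRK channels; Times: cells overnight at 37 °C, BTC-AM loading 1 h, reads 2 min total; Technique: kinetic BTC-AM fluorescence sampled at 1 Hz, 10 s pre-addition baseline; Read-out basis: slope over 15–24 s of trace normalized to starting intensity; Controls: carbachol positive, DMSO negative.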

Assay [8] can be described thus: inhibitors of larval lipid processing in zebrafish, primary screen, whole organism, PED6 fluorescence, gall bladder and intestine (AID 686;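 active means a full or partial loss of lipid-probe fluorescence in the fish gall bladder, intestine or both, judged by eye; inactive means no fluorescence loss, or compound toxic to the fish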;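 further: larvae 5 to 7 days old with five fish per well; signal comes from phospholipase A2 cleavage of quenched PED6 carried via bile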). To be noted: Zebrafish larvae PED6 lipid processing, fluorescence scoring; screened at 20 µM (by protocol). The essentials:
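Incubation: overnight exposure of larvae to compound plus PED6 / Test system: live zebrafish larvae aged 5-7 days, whole organism / Amount: 5 larvae per well / Read-out basis: visual per-well fluorescence inhibition score / Signal: visual fluorescence microscopy scoring of gall bladder, gut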

Assay [9] can be described thus: inhibitors of Chlamydomonas gravitaxis, primary screen, whole organism, Chlamydomonas reinhardtii, WT vs cilia-less mutant, absorbance, 96-well (AID 463189;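 active means inhibition at or above 50% relative to wild type and mutant plate controls; inactive means inhibition below 50%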;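 further: 0% = wild type cc124 cells in DMSO and 100% = ciliumless bld1 mutant cells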). Particulars: OD600 absorbance, 2 days, at 10 µM, stronger effect = higher value.
[10] abbreviates: measured here: cell density z-score.
Where [11] appears, read: measured here: nuclear c-Myc green intensity z-score.
Setting [12] is: measured here: nuclear pErk red intensity z-score, stronger effect = higher value.

Sequence of Voltage-gated potassium channel subunit beta-2 (Rattus norvegicus) (P62483 whole entry, looked up): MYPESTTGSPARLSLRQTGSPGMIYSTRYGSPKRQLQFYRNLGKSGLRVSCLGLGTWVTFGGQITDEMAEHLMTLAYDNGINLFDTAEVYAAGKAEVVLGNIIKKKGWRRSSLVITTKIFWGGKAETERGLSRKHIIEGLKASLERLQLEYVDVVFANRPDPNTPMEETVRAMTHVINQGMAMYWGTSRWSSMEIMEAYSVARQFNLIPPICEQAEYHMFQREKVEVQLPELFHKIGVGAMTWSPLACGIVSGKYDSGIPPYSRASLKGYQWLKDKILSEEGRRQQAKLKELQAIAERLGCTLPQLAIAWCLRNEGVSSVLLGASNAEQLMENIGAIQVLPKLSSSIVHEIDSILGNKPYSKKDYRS
Sequence of Dual specificity protein phosphatase 6 (Homo sapiens) (Q16828 whole entry, looked up): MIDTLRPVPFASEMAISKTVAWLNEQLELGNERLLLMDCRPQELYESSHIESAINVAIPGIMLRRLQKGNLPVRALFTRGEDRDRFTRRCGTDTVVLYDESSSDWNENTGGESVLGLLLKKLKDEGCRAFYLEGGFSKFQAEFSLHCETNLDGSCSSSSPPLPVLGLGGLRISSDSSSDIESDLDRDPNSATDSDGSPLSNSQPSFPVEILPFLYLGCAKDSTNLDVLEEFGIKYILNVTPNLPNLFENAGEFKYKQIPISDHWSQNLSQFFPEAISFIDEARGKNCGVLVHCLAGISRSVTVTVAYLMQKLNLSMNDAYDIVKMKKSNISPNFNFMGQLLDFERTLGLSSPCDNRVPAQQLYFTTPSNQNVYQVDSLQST
Sequence of Muscarinic acetylcholine receptor M4 (Homo sapiens) (P08173 whole entry, looked up): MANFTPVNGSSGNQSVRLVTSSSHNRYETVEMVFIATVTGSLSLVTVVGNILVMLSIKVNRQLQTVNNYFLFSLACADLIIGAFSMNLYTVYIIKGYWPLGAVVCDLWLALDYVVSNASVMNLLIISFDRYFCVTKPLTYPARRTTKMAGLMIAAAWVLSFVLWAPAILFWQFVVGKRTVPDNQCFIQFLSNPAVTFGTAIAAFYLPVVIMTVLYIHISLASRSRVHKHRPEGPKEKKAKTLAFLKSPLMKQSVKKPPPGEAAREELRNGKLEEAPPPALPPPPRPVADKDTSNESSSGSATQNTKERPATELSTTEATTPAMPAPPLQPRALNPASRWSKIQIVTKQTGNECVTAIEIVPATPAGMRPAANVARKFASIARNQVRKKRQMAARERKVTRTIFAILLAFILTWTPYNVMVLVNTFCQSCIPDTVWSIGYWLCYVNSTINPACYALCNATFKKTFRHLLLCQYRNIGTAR

For `Clc1ccc(-n2ncc3c(NCc4ccco4)ncnc32)cc1`, the cell count in assay [1] came to 582. The inhibition (as a rule, the relative decrease from the control value, in per cent) is -17.4% (inactive) in assay [1], 19.7% (inactive) in assay [2], 19.4% (inactive) in [4] and 45.5% (inactive) in assay [9]. Further, the nuclei count in [2] stood at 154%. Moreover, the figures for the z-score in assay [3] (setting [10]), in [3] (setting [11]) and in assay [3] (setting [12]) were 0.502, -0.386 and 0.00112, respectively. In addition, the fluorescence slope is -0.339 (inactive) in assay [5] and 0.00727 (inactive) in assay [7]. In [6], the NADPH fluorescence slope is -2.6e-05 (inactive). Also, the call in [8] was inactive.

Regarding `CCCCC(CCC(=O)Nc1ccc(C(=O)OCC)cc1)C(=O)O` (stereo unspecified), in assay [1], the cell count was found to be 378. The inhibition in assay [1] was -11.3% (inactive); in [2] it was -153% (inactive); in [4], -0.608% (inactive); in assay [9], 5.13% (inactive). Further, the nuclei count in assay [2] came to 159%. Also, the results for the z-score in [3] (setting [10]), in [3] (setting [11]) and in assay [3] (setting [12]) were -0.634, -1.85 and 0.598, respectively. The results for the fluorescence slope in assay [5] and in assay [7] were -0.468 (inactive) and 0.00338 (inactive), respectively. In assay [6], the NADPH fluorescence slope was -0.000129 (inactive). Further, in assay [8], the compound was classed as inactive.

Regarding `COC(=O)[C@H]1CCCN1C(=O)Nc1cccc(Oc2c(F)c(F)c(F)c(F)c2F)c1`, in assay [1], the cell count came out at 709. For the same compound, the inhibition in assay [1] is -2.1% (inactive); in [2], 2.5% (inactive); in assay [4], 13.4% (inactive); in assay [9] it was 36.9% (inactive). The compound further returned a nuclei count in [2] of 205%. Further, the results for the z-score in assay [3] (setting [10]), in [3] (setting [11]) and in assay [3] (setting [12]) were 0.848, 0.709 and 0.784, respectively. Further, the figures for the fluorescence slope in assay [5] and in assay [7] were -0.396 (inactive) and 0.00536 (inactive), respectively. Also, in [6], the NADPH fluorescence slope was -4.7e-05 (inactive). Moreover, the result in assay [8] was inactive.

Consider `Oc1ccc2ccccc2c1C=NC12CN3CCN(CN(C3)C1)C2`, for which the cell count in assay [1] came out at 349. Moreover, the inhibition in assay [1] was -5.7% (inactive); in assay [2], -45.1% (inactive); in [4], -2.59% (inactive); in [9], 1.64% (inactive). In assay [2], this compound had a nuclei count of 163%. Further, the z-score in assay [3] (setting [10]) was -0.271; in assay [3] (setting [11]), 0.531; in assay [3] (setting [12]), 0.781. The figures for the fluorescence slope in assay [5] and in assay [7] were -0.436 (inactive) and 0.00489 (inactive), respectively. Besides, the NADPH fluorescence slope in assay [6] was -0.000124 (inactive). For the same compound, the compound was called inactive in assay [8].

Turning to `CC(NC(=O)CSc1nnc(COc2ccccc2)o1)c1ccccc1` (stereo unspecified), the cell count in [1] was found to be 397. The inhibition is 1.7% (inactive) in assay [1], -35.2% (inactive) in [2], -6.86% (inactive) in assay [4] and 5.02% (inactive) in [9]. The compound also yielded a nuclei count in assay [2] of 134%. For the same compound, the z-score in [3] (setting [10]) is -0.868; in assay [3] (setting [11]) it was 0.275; in [3] (setting [12]) it was 1.84. In addition, the fluorescence slope in [5] was -0.453 (inactive); in [7], 0.00476 (inactive). Moreover, the NADPH fluorescence slope in assay [6] is -0.000143 (inactive). In addition, the compound was classed as inactive in assay [8].

Take `O=C1OC(N2CCN(C/C=C/c3ccccc3)CC2)c2ccccc21` (stereo unspecified): in assay [1], the cell count was 390. Moreover, the inhibition in assay [1] was -1.2% (inactive); in assay [2], -65.2% (inactive); in [4] it was 14% (inactive); in assay [9] it was 28.9% (inactive). In addition, the nuclei count in assay [2] is 168%. Moreover, the results for the z-score in [3] (setting [10]), in [3] (setting [11]) and in assay [3] (setting [12]) were 0.231, -0.597 and 0.38, respectively. The fluorescence slope in assay [5] was -0.458 (inactive); in assay [7], 0.00426 (inactive). Besides, the NADPH fluorescence slope in [6] was -0.000109 (inactive). Also, the call in [8] was inactive.

As to `CCCCC(=O)NC(Nc1ccc(C)cn1)(C(=O)OCC)C(F)(F)F` (stereo unspecified), in assay [1], the cell count was 651. Moreover, the inhibition in assay [1] is -16.3% (inactive); in [2] it was -59% (inactive); in assay [4], 1.63% (inactive); in assay [9], -0.324% (inactive). The compound also displayed a nuclei count in [2] of 156%. Further, the z-score in assay [3] (setting [10]) was 0.317; in assay [3] (setting [11]), -1.54; in assay [3] (setting [12]) it was 1.99. Besides, the results for the fluorescence slope in assay [5] and in assay [7] were -0.481 (inactive) and 0.00419 (inactive), respectively. Further, the NADPH fluorescence slope in assay [6] was -4.4e-05 (inactive). Also, the result in assay [8] was inactive.
